Laboratory results reported in ChEMBL document CHEMBL3352170, “Sulfonamides as multifunctional agents for Alzheimer's disease” (Bioorg Med Chem Lett, 2015).
Calls of active or inactive are those of the source. The calls are words filed in the database; no cut-off is given here.

How the values were obtained:
[1] = biological target: Amyloid-beta precursor protein (Homo sapiens) (UniProt P05067); assay: Stimulation of Amyloid beta (1 to 42) (unknown origin) oligomer assembly at Abeta:compound ratio of 0.0002 after 30 mins by single-site ELISA assay
Sequence of Amyloid-beta precursor protein (Homo sapiens) (P05067 whole entry): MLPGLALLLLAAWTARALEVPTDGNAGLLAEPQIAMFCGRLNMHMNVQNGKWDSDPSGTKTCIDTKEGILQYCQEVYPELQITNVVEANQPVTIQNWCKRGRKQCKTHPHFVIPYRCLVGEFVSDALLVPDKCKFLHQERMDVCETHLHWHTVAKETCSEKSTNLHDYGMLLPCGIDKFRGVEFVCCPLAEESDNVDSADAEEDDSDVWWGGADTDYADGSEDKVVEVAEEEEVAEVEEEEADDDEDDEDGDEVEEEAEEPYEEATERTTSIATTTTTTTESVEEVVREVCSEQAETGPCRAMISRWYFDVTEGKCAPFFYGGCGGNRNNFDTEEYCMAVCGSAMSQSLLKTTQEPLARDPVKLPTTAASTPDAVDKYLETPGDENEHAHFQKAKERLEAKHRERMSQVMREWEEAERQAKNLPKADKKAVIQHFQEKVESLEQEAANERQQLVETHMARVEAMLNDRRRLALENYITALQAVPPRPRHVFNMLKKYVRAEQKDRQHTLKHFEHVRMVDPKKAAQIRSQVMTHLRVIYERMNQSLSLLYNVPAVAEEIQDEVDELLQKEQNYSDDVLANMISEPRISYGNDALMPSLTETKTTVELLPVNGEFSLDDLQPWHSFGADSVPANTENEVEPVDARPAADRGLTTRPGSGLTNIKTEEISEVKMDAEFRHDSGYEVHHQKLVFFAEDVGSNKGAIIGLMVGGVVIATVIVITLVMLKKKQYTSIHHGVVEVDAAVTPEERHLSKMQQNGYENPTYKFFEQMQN
Procedure, shortened: (§1)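 Oligomer formation was read in a single-site streptavidin-based assay using biotinyl-Aβ(1–42) at 0.01 µM. Aβ/inhibitor ratio was 0.0002, with 30 min incubation.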

[2] = Antioxidant activity assessed as DPPH radical scavenging activity at 10 uM after 30 mins; format: physicochemical; conditions: 0.5 h
[3] = biological target: Amyloid-beta precursor protein (Homo sapiens) (UniProt P05067); assay: Inhibition of Amyloid beta (1 to 40) (unknown origin) fibril formation at Abeta:compound ratio of 1:10 after 4 days by Thioflavin-T fluorescence assay
Procedure, shortened: (§2)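 Aβ fibrillogenesis was measured by quantitative Thioflavin-T fluorescence with Aβ at 100 µM and Aβ:inhibitor at 1:10, or 1:1 for one compound. Signal was normalized to the fluorescence of the inhibitor-free control.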

[4] = biological target: Amyloid-beta precursor protein (Homo sapiens) (UniProt P05067); assay: Inhibition of Amyloid beta (1 to 42) (unknown origin) oligomer assembly at Abeta:compound ratio of 0.0002 after 30 mins by single-site ELISA assay; procedure, shortened: as §1
[5] = biological target: Amyloid-beta precursor protein (Homo sapiens) (UniProt P05067); assay: Stimulation of Amyloid beta (1 to 40) (unknown origin) fibril formation at Abeta:compound ratio of 1:10 after 4 days by Thioflavin-T fluorescence assay; procedure, shortened: as §2
Cholinesterase [6] = biological target: T1, Cholinesterase (Homo sapiens, UniProt P06276); assay: Inhibition of BuChE (unknown origin) assessed as reduction in S-butyrylthiocholine chloride hydrolysis at 10 uM after 15 mins by Ellman method
T1 sequence (P06276 whole entry): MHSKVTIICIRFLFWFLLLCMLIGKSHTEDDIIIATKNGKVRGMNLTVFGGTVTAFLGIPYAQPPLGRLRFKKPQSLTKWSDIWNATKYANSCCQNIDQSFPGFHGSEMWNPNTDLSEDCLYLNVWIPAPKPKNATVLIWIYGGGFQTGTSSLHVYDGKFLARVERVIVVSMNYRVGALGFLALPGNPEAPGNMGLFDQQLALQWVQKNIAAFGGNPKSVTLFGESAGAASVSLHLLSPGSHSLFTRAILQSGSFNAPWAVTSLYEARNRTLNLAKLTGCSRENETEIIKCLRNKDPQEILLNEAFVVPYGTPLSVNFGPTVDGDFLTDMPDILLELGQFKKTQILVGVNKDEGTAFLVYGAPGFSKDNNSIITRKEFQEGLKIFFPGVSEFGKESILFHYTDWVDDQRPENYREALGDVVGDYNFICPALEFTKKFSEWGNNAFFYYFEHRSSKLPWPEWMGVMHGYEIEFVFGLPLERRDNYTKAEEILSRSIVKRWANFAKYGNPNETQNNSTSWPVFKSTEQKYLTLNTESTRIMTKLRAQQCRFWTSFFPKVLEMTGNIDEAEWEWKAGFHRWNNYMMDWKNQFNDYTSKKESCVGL
Procedure, shortened: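 Single-concentration screen of the commercial and synthetic sulfonamides. Read-out is percent inhibition of BuChE activity. Galanthamine serves as the reference standard.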

Cholinesterase [7] = biological target: T1, Cholinesterase; assay: Inhibition of BuChE (unknown origin) assessed as reduction in S-butyrylthiocholine chloride hydrolysis after 15 mins by Ellman method
[8] = biological target: Amyloid-beta precursor protein (Homo sapiens) (UniProt P05067); assay: Inhibition of Amyloid beta (1 to 40) (unknown origin) fibril formation at Abeta:compound ratio of 1:10 after 4 days by atomic force microscopy
Procedure, shortened: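 Aβ(1–40) was incubated for 4 days with or without inhibitor, at 100 µM Aβ and Aβ:inhibitor 1:10. Fibril morphology was imaged by atomic force microscopy against a solvent-treated control.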

[9] = biological target: Amyloid-beta precursor protein (Homo sapiens) (UniProt P05067); assay: Inhibition of Amyloid beta (1 to 40) (unknown origin) fibril formation at Abeta:compound ratio of 1:1 after 4 days by Thioflavin-T fluorescence assay; conditions: concentration not given here; procedure, shortened: as §2
Acetylcholinesterase = Acetylcholinesterase (Homo sapiens, UniProt P22303); assay: Inhibition of AChE (unknown origin) assessed as reduction in acetylthiocholine iodide hydrolysis after 15 mins by Ellman method
Sequence of Acetylcholinesterase (P22303 whole entry): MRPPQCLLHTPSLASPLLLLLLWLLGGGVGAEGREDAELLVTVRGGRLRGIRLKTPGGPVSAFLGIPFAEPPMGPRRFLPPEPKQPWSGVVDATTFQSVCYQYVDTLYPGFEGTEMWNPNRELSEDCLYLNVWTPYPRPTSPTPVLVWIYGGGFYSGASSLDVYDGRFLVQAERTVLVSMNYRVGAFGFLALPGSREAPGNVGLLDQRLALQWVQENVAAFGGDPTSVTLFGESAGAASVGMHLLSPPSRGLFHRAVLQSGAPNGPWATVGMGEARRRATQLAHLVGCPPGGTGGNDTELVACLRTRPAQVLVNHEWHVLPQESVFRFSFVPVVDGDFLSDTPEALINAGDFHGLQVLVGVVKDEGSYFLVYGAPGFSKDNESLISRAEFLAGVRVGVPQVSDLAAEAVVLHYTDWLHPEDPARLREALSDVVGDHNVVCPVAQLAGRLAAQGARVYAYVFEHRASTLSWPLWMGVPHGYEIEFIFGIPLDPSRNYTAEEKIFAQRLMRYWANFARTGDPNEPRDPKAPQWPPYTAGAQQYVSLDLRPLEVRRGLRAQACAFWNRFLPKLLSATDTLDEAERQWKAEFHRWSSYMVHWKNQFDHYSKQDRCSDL

Structure (SMILES) | Activity [1] | inhibition [3] | inhibition [4] | Activity [5] | inhibition (Cholinesterase [6]) [%] | also measured
Cl.O=S(=O)(CCCN(CCO)CCO)NCCNc1cccc2ccccc12 | Active | Active |  |  |  | Activity [2]: Active
O=C1c2ccccc2S(=O)(=O)N1CCO |  |  | < 54% | Active |  | 
O=S(=O)(CCCN1CCN(c2ncccn2)CC1)NCCNc1cccc2ccccc12 | Active | Active |  |  |  | 
O=C1c2ccccc2S(=O)(=O)N1CCCN1CCC(O)CC1 |  |  | < 54% | Active |  | 
O=C1c2ccccc2S(=O)(=O)N1CCCN1CCN(Cc2ccccc2)CC1 |  |  | inactive | Active |  | 
O=S(=O)(CCCN1CCN(c2ccccc2)CC1)NCCNc1cccc2ccccc12 | Active | Active |  |  | > 40 | 
O=S(=O)(CCCN1CCC(O)CC1)NCCNc1cccc2ccccc12 | Active |  |  |  |  | inhibition ([3]; concentration not given here): 64%
O=S(=O)(CCCNCCc1c[nH]c2ccccc12)NCCNc1cccc2ccccc12 | Active | Active |  |  | > 80 | 
O=C(NCCCCNC(=O)c1ccc2ccccc2c1)c1ccc2ccccc2c1 |  | Active | 99% |  |  | 
Cc1ccccc1S(N)(=O)=O |  |  | < 54% | Active |  | 
O=S(=O)(CCCN1CCC(c2ccccc2)CC1)NCCNc1cccc2ccccc12 | Active |  |  |  | 58 | IC50 (Cholinesterase [7]): 5080 nM; inhibition ([3]; concentration not given here): 87%; inhibition [8]: Active
O=S(=O)(CCCN1CCN(c2ccccn2)CC1)NCCNc1cccc2ccccc12 | Active | Active |  |  | > 40 | 
O=S(=O)(CCCN1CCOCC1)NCCNc1cccc2ccccc12 | Active | Active |  |  |  | 
Oc1ccc(/C=C/c2cc(O)cc(O)c2)cc1 [RESVERATROL] |  |  |  |  |  | Activity [2]: Active
O=S(=O)(CCCCl)NCCNc1cccc2ccccc12 | Active | Active |  |  |  | 
CCN(CC)CCCN1C(=O)c2ccccc2S1(=O)=O |  |  | < 54% | Active |  | 
CC(NCCCS(=O)(=O)NCCNc1cccc2ccccc12)c1ccccc1 (centres undefined) | Active | Active |  |  | > 40 | 
O=C1NS(=O)(=O)c2ccccc21 [SACCHARIN] |  |  | < 54% | Active | 73 | IC50 (Cholinesterase [7]): 3600 nM
O=S(=O)(CCCNCCNc1cccc2ccccc12)NCCNc1cccc2ccccc12 | Active |  |  |  | 99 | inhibition [9]: 45%; IC50 (Cholinesterase [7]): 930 nM
COc1ccc(S(N)(=O)=O)cc1 |  |  | < 54% | Active |  | 
NS(=O)(=O)c1ccccc1Br |  |  | < 54% | Active |  | 
NS(=O)(=O)c1ccc([N+](=O)[O-])cc1 |  |  | < 54% | Active |  | 
CC(C(O)c1ccccc1)N(C)CCCS(=O)(=O)NCCNc1cccc2ccccc12.Cl (centres undefined) | Active | Active |  |  | > 40 | Activity [2]: Active
O=S(=O)(CCCN1CCN(Cc2ccccc2)CC1)NCCNc1cccc2ccccc12 | Active |  |  |  | 90 | Activity [2]: Active; IC50 (Cholinesterase [7]): 2000 nM; IC50 (Acetylcholinesterase): 160 nM; inhibition ([3]; concentration not given here): 43%
CCN(CC)CCN1C(=O)c2ccccc2S1(=O)=O |  |  | < 54% | Active |  | 
O=C1c2ccccc2S(=O)(=O)N1CCCN(CCO)CCO |  |  | < 54% | Active |  | 
O=S(=O)(CCCN1CCC(Cc2ccccc2)CC1)NCCNc1cccc2ccccc12 | Active |  |  |  | > 40 | inhibition ([3]; concentration not given here): 60%
O=C(CCC(=O)NCCNc1cccc2ccccc12)NCCNc1cccc2ccccc12 |  | Active | 50% |  |  | 
